Measured values: ChEMBL document CHEMBL1123129, “Hypolipidemic activity of indan-1,3-dione derivatives in rodents” (J Med Chem, 1985)

Columns and labels:
[1] = biological target: T1, Cholesterol 7-alpha-hydroxylase (Cytochrome P450 7A1) (Mus musculus, UniProt Q64505); assay: In vivo effect on Cholesterol 7-alpha-hydroxylase activity in CF1 mice after 16 days at 60 mg/kg oral dose; assay type: functional, organism-based; design: dose 60 mg/kg, route oral; details: read-out: Control
In short: (§1)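 CF1 male mice are dosed orally at 10–60 mg/kg per day for 16 days, with 1% CMC as the control vehicle. Liver is homogenized at 10% in 0.25 M sucrose + 0.001 M EDTA, pH 7.2. Enzymes are assayed by literature methods, with Lowry protein. Activity is given as % of control (X ± SD, N = 6), with p from Student's t test.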

[2] = test system: Rattus norvegicus; assay: Compound was evaluated for the hypolipidemic activity at 20 mg/kg per day orally for 14 days on neutral lipids content in rat small intestine.; assay type: functional; details: route oral
In short: (§2)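 Male Sprague–Dawley rats were dosed orally for 14 days. Liver, small intestine and a 24-h fecal collection were lipid-extracted. Extracts were assayed for cholesterol (modified Liebermann–Burchard), triglyceride (enzymatic kit), neutral lipids, phospholipids and protein. Values are % of 1% CMC vehicle control, mean ± SD, N = 6.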

[3] = test system: Mus musculus; assay: Compound was evaluated for the hypolipidemic activity in CF1 male mice at a dose of 60 mg/kg orally for Serum triglyceride at 16th day; assay type: functional; details: route oral
In short: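 CF1 male mice dosed orally at 10–60 mg/kg per day, with 1% CMC as the vehicle control; N = 6 per group. Serum cholesterol was read on days 9 and 16 and serum triglyceride on day 16. Liver lipids were extracted on day 16 and assayed for cholesterol, triglyceride, neutral lipid, phospholipid and protein. Values are given as % of control ± SD.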

[4] = biological target: Acetyl-CoA carboxylase 1 (Mus musculus) (UniProt Q5SWU9); assay: In Vitro evaluation for the CF1 liver enzyme activity on Acetyl-CoA carboxylase at concentration 100 uM
In short: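 Liver was taken from CF1 male mice and made into 10% homogenates, which were incubated with test compound at 50, 100 or 200 µM. Each enzyme was assayed by its literature method, and protein was measured by Lowry. N = 6. Activity is expressed as % of untreated control ± SD.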

[5] = test system: Mus musculus; assay: In Vivo effect for the hypolipidemic activity on Acetyl-coenzyme A synthetase in CF1 mice after 16 days of oral administration at a dose of 10 mg/kg; assay type: functional; in short: as §1
[6] = test system: Rattus norvegicus; assay: Compound was evaluated for the hypolipidemic activity at 20 mg/kg per day orally for 14 days on phospholipids content in rat LDL; assay type: functional; details: route oral
In short: (§3)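 Male Sprague–Dawley rats (~300 g) were dosed orally each day. Blood was drawn from the abdominal vein. Lipoprotein fractions (chylomicron, VLDL, LDL, HDL) were separated by the Hatch–Lees and Havel methods. Each fraction was assayed for cholesterol, triglyceride (enzymatic kit), neutral lipids, phospholipids and Lowry protein. Values are % of 1% CMC vehicle control, N = 6.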

[7] = test system: Mus musculus; assay: In Vivo effect for the hypolipidemic activity on phosphatidate phosphohydrolase in CF1 mice after 16 days administered orally at a dose of 20 mg/kg; assay type: organism-based; design: dose 20 mg/kg; in short: as §1
[8] = test system: Mus musculus; assay: Compound was evaluated for the hypolipidemic activity in CF1 male mice at a dose of 40 mg/kg orally for Serum cholesterol at 9th day; assay type: functional; details: route oral
In short: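 CF1 male mice received the agent orally in 1% CMC at 10–60 mg/kg per day. Tail-vein blood was taken on days 9 and 16. Serum cholesterol was measured by modified Liebermann–Burchard on duplicate 25-µL samples, and serum triglyceride on day 16 in duplicate 50-µL samples. Values are % of vehicle control, mean ± SD, N = 6; Student's t test.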

[9] = biological target: T2, Sterol O-acyltransferase 1 (Mus musculus) (UniProt Q61263); assay: In Vivo effect for the hypolipidemic activity on Acyl-COA cholesterol acyltransferase in CF1 mice after 16 days of oral administration at a dose of 20 mg/kg; assay type: functional, organism-based; design: dose 20 mg/kg; in short: as §1
T2 sequence (whole entry): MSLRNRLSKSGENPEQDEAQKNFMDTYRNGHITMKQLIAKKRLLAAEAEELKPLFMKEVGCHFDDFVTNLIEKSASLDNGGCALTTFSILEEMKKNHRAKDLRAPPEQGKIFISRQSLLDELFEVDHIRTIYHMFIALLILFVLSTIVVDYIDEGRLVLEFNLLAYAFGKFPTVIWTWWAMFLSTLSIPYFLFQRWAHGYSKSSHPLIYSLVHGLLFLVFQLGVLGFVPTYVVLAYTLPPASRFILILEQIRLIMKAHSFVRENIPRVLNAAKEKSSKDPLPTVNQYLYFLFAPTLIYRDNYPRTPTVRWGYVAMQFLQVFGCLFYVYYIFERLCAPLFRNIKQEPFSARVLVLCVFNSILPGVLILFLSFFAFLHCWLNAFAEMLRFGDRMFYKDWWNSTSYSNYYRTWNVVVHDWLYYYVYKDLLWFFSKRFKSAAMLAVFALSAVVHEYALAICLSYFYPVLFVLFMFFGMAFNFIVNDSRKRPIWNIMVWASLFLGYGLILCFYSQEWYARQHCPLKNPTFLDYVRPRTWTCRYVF

[10] = biological target: T1, Cholesterol 7-alpha-hydroxylase (Cytochrome P450 7A1); assay: In vivo effect on Cholesterol 7-alpha-hydroxylase activity in CF1 mice after 16 days at 40 mg/kg oral dose; assay type: functional, organism-based; design: dose 40 mg/kg, route oral; details: read-out: Control; in short: as §1
[11] = test system: Rattus norvegicus; assay: Compound was evaluated for the hypolipidemic activity at 20 mg/kg per day orally for 14 days on phospholipids content in rat VLDL; assay type: functional; details: route oral; in short: as §3
[12] = biological target: T1, Cholesterol 7-alpha-hydroxylase (Cytochrome P450 7A1); assay: In vitro percent Cholesterol 7-alpha-hydroxylase activity in mouse CF1 liver microsomes at 50 uM; design: species or system Microsome; details: read-out: Control
In short: (§4)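 Mouse liver enzymes assayed in vitro on 10% homogenates of CF1 male mouse liver, with test drug added at 50–200 μM. Each enzyme follows a published procedure. Protein is measured by Lowry. Activity is given as % of untreated control (X ± SD, N = 6).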

[13] = organism: Mus musculus; assay: In Vitro evaluation for the CF1 liver enzyme activity on Hepatic lipoprotein lipase at concentration 50 uM; assay type: functional; in short: as §4
[14] = test system: Mus musculus; assay: In Vivo effect for the hypolipidemic activity on Acetyl-CoA carboxylase in CF1 mice after 16 days administered orally at a dose of 10 mg/kg; assay type: functional; details: route oral; in short: as §1
[15] = test system: Rattus norvegicus; assay: Compound was evaluated for the hypolipidemic activity at 20 mg/kg per day orally for 14 days on cholesterol content in rat LDL; assay type: functional; details: route oral; in short: as §3
[16] = test system: Rattus norvegicus; assay: Compound was evaluated for the hypolipidemic activity at 20 mg/kg per day orally for 14 days on cholesterol content in rat small intestine.; assay type: functional; details: route oral; in short: as §2

T1 sequence (Q64505 whole entry): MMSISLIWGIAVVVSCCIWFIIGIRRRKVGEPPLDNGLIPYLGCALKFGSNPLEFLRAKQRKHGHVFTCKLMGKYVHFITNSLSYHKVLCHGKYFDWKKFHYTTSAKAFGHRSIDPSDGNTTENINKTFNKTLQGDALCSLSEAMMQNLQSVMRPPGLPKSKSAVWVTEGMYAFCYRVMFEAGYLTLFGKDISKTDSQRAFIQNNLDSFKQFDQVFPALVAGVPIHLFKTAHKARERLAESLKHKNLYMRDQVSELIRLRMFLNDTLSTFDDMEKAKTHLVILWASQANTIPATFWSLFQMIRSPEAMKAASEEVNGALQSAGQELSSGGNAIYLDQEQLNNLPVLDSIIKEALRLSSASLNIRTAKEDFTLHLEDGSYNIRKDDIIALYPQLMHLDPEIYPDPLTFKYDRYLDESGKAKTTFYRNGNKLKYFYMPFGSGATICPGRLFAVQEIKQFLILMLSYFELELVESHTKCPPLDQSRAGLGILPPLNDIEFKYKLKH

activity at 384 h [1]: 60% | Control [4]: 93% | Control [9]: 48% | activity at 384 h [10]: 55% | activity at 50 µM [12]: 106%
Compound: COc1ccc(C2C(=O)c3ccccc3C2=O)cc1 [ANISINDIONE]
Control [2]: 95% | Control [3]: 67% | Control [5]: 83% | Control [6]: 204% | Control [7]: 35% | Control [8]: 79% | Control [11]: 128% | Control [13]: 86% | Control [14]: 89% | Control [15]: 18% | Control [16]: 87%
